{
  "source": "paper PMC10871334",
  "about": "(bioRxiv, 2024)",
  "key": {"SUGCT [1]": {"molecular_target": "T1, SUGCT (Homo sapiens, UniProt Q9HAC7)", "T1 sequence (Q9HAC7 31-438 limits assumed)": "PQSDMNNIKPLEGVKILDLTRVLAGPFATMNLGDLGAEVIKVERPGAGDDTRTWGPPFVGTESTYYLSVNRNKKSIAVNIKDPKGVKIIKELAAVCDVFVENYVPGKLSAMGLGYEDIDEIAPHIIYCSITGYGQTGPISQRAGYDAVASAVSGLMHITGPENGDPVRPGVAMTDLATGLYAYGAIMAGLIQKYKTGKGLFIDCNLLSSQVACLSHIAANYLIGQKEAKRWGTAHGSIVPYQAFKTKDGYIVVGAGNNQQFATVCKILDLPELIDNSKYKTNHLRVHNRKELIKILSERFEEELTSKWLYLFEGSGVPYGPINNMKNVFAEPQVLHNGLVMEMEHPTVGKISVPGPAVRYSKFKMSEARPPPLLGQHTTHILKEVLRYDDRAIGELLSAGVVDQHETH", "assay": "Fluorometric SUGCT enzyme assay coupled to HMG-CoA reductase", "format": "biochemical", "conditions": "for SUGCT inhibition at 10 μM (in words): repurchased hits"}, "[2]": {"molecular_target": "T2, human HMG-CoA reductase (HMGCR) (Homo sapiens, UniProt P04035)", "T2 sequence (P04035 426-888)": "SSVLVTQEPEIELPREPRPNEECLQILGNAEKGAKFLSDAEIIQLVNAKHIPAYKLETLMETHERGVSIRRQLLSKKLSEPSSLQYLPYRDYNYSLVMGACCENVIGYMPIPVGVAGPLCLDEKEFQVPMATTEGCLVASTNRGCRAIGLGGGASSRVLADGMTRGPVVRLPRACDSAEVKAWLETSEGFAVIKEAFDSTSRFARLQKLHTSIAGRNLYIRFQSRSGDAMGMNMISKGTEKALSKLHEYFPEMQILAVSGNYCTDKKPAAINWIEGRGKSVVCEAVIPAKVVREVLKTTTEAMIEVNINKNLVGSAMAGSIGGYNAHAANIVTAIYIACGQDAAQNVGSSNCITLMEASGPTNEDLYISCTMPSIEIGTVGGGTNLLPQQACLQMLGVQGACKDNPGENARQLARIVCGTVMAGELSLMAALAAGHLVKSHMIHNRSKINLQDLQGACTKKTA", "assay": "Spectrophotometric HMGCR counter-screen assay", "format": "biochemical", "conditions": "up to 100 μM", "method_in_brief": "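Human HMGCR catalytic domain (residues 426–888), N-terminal His-tagged, expressed in E. coli and IMAC-purified. Assay contains 9 U/L HMGCR, 150 μM HMG-CoA, 300 μM NADPH, 4 mM DTT and 0.1% Triton X-100 in 100 mM potassium phosphate, pH 7.4. NADPH consumption is followed by absorbance at 340 nm.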"}, "[3]": {"tested_on": "SUGCT overexpressing GA1 HEK-293 cells", "assay": "C5DC in SUGCT overexpressing GA1", "format": "cell-based, human", "conditions": "treatment of SUGCT overexpressing GA1 HEK-293 cells", "method_in_brief": "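Stable SUGCT overexpression in Flp-In 293 cells by co-transfection with Flp recombinase and selection in 100 μg/ml hygromycin B for 2–3 weeks. GCDH knocked out by CRISPR-Cas9, with single-clone sorting. Cells grown at 37°C, 5% CO2 in DMEM with 10% FBS. Metabolites extracted with cold methanol:acetonitrile:water 5:3:2 overnight at −80°C, then analysed by reverse-phase C18 LC-MS in positive mode.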"}, "SUGCT [4]": {"molecular_target": "T1, SUGCT", "format": "biochemical", "conditions": "HMG-CoA as CoA donor, 30 minutes"}},
  "note": "Entries after “also recorded” stand apart in the source; their conditions may differ.",
  "data": [
    {"smiles": "O=C(O)CCCC(=O)O", "note": "[Glutarate, glutarate]", "values": [
      {"measurement": "mode of inhibition", "setting": "SUGCT [1]; with respect to HMG, increases apparent Km for HMG", "value": "competitive inhibitor"}
    ]},
    {"smiles": "CCCCC(=O)N(Cc1ccc(-c2ccccc2-c2nnn[nH]2)cc1)[C@H](C(=O)O)C(C)C", "note": "[Valsartan]", "values": [
      {"measurement": "SUGCT inhibition at 10 μM (in words)", "setting": "SUGCT [1]", "value": "inhibited"},
      {"measurement": "IC50", "setting": "SUGCT [1]; IC50 (SUGCT inhibition), standard assay, 100 mM potassium phosphate pH 7.4", "value": 3.8, "unit": "µM"},
      {"measurement": "inhibition at 10 µM", "setting": "SUGCT [1]; read-out: inhibition of SUGCT at 10 μM", "value": "> 50", "unit": "%"},
      {"measurement": "inhibition of HMGCR", "setting": "[2]", "value": "did not inhibit"},
      {"measurement": "effect on C5DC / activity in cells", "setting": "[3]", "value": "did not observe a decrease in C5DC; also recorded: unable to detect activity"},
      {"measurement": "conversion into a CoA ester by SUGCT", "setting": "SUGCT [4]", "value": "no evidence"}
    ]},
    {"smiles": "CCCCc1nc(Cl)c(CO)n1Cc1ccc(-c2ccccc2-c2nn[nH]n2)cc1", "note": "[losartan]", "values": [
      {"measurement": "activity of Angiotensin II Receptor Blockers on SUGCT (in words)", "setting": "SUGCT [1]; each ARB measured in duplicate at 10 μM", "value": "inactive"}
    ]},
    {"smiles": "O=C(O)CCc1nc(-c2ccccc2)c(-c2ccccc2)o1", "note": "[oxaprozin]", "values": [
      {"measurement": "SUGCT inhibition at 10 μM (in words)", "setting": "SUGCT [1]", "value": "inhibited"}
    ]},
    {"smiles": "CC(C)c1nc(N(C)S(C)(=O)=O)nc(-c2ccc(F)cc2)c1/C=C/[C@@H](O)C[C@@H](O)CC(=O)O", "note": "[rosuvastatin]", "values": [
      {"measurement": "result in high throughput screen of FDA approved library", "setting": "SUGCT [1]; screening concentration 100 μM, coupled assay also detects HMGCR inhibitors", "value": "one of our hits"}
    ]},
    {"smiles": "CCCCC(=O)N(Cc1ccc(-c2ccccc2-c2nn[nH]n2)cc1)[C@H](C(=O)OCC)C(C)C", "note": "[valsartan ethyl ester, Valsartan ethyl ester]", "values": [
      {"measurement": "effect on C5DC / activity in cells", "setting": "[3]", "value": "did not observe a decrease in C5DC"}
    ]}
  ]
}
